High-throughput results from PubChem BioAssay.
GalR3 antag: human GalR3 antagonism. O60755. HEK293 GalR3-CNG cAMP membrane potential fluorescence; galR3 body fused to GalR1 C-terminus. inhibition, % at 3 µM. 360,000 compounds, 0.44% hits. AID 651719;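 active = inhibition above the screen-wide average plus 3 SD, cut at about 13% in these data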;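 note: forskolin and galanin both at EC90 stimulate the cells; cAMP rise reported by CNG channel membrane potential dye signal; 0% = forskolin plus galanin with DMSO and 100% = forskolin alone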
Target sequence (O60755 1-299 limits assumed): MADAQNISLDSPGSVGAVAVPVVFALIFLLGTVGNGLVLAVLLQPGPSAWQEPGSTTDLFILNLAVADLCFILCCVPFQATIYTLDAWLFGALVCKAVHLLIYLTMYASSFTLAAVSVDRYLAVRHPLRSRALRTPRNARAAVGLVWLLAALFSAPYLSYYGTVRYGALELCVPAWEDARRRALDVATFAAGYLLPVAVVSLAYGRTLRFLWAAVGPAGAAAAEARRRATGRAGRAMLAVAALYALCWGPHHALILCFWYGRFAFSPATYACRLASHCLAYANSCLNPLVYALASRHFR
MC4R ag barr: agonists of human melanocortin 4 receptor (MC4R) beta-arrestin. U2OS MC4R beta-arrestin complementation, luminescence; percent of melanotan II response, DMSO zero. P32245. activation, % at 8.9 µM. 360,000 compounds, 0.98% hits;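 active = activation above a per-plate cutoff, the mean activation of sample wells on that plate plus 3 SD, cut at about 8% in these data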
Target sequence (P32245 whole entry, looked up): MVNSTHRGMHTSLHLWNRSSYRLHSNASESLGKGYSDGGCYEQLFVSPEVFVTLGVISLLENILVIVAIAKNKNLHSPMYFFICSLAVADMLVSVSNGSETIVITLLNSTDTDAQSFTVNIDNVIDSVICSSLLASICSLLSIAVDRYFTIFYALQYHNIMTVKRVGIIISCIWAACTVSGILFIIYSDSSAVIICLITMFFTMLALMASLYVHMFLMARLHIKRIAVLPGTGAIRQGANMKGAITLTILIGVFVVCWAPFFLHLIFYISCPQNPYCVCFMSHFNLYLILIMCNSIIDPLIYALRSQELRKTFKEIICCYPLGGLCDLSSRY
Efflux pump inh: blocks antifungal efflux pumps in multiplex yeast assay; inhibition, % at 10 µM; S. cerevisiae Candida pump triplex, Nile Red efflux; 330,000 compounds, 0.44% hits;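 active = plate passing quality check with inhibition over a set limit, or well fluorescence over plate mean plus 4 SD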;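 note: Nile Red retained in pooled yeast measured as flow cytometry median fluorescence; 0% = buffer negative control and 100% = Enniatin B positive control; higher means more Nile Red kept so more efflux inhibition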
Calb FLC: C. albicans growth modulation with fluconazole | 300,000 compounds, 0.57% hits | C. albicans CaCi-2 + fluconazole, Alamar Blue growth, 48 h | growth inhibition, % (test concentration not listed) | AID 1979;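 active = growth inhibition above about 58% in most replicates, limit read from the data, passing the limit was not always enough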;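 note: all wells also contain fluconazole at 8 µg/ml as a sub-toxic cotreatment; 0% = median of DMSO wells and 100% = median of geldanamycin control wells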
H9c2 TAG inh: triacylglycerol accumulation inhibition; H9c2 cells, Nile Red lipid (TAG) fluorescence; cells loaded with 200 µM oleic acid; inhibition, % at 12.5 µM; 230,000 compounds, 0.66% hits; AID 651582;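 active = pattern-corrected inhibition of lipid staining of at least 50% with the nuclear-stain viability signal not falling by more than 50%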;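 note: 0% = DMSO wells and 100% = triacsin C control wells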
MC4R antagonist: antagonists of human melanocortin 4 receptor (MC4R); P32245; MC4R-expressing cells, MTII-stimulated cAMP, LANCE TR-FRET; inhibition, % at 6.5 µM; 360,000 compounds, 0.48% hits; AID 540295;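 active = inhibition above its plate's cutoff, the mean of tested wells on that plate plus 3 SD, cut at about 29% in these data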;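 note: 0% = Melanotan II alone and 100% = Melanotan II plus saturating MCL0020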
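Material: U2OS-MC4R stable cell line | Reagent: Melanotan II challenge after compound preincubation | Doses: One concentration, 6.5 µM nominal | Incubation: 30-min compound preincubation, 1-h Melanotan II challenge, 1-h detection, room temperature | Signal: TR-FRET cAMP assay | Replicates: One well per compound, no replicates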
The depositor's hits bear a star; . = no result given. Only some compounds are listed: those with a hit (about 2.9% of all), similar ones and a draw of the others.

SMILES	GalR3 antag	MC4R ag barr	Efflux pump inh	Calb FLC	H9c2 TAG inh	MC4R antagonist
O=C(N/N=C/c1cccc2cccnc12)c1ccccc1O	-8	-5	0	0	65*	-12
CCc1cccc2c1Sc1ccccc1CC2N1CCNCC1 (configuration not stated)	-5	3	0	-28	67*	-1
COc1ccc(S(=O)(=O)NC2CC3CCC2C3)cc1Br (configuration not stated)	-5	0	0	-20	-9	11
CC(C)(C)c1nnc(NC(=O)c2cc(-c3ccccc3)nc3ccccc23)s1	6	0	0	-1	8	1
CCN1CCN(C(CCc2ccccc2)C(=O)NC2CCCCC2)CC1 (configuration not stated)	-6	.	.	.	.	.
C=CCNC(=S)N/N=C/c1ccc(-c2ccc(OC)cc2)o1	-6	-1	0	104*	-12	-2
Nc1c(C(=O)NCc2ccc3c(c2)OCO3)nnn1CC(=O)Nc1ccc(Br)cc1	-10	15*	0	15	.	22
CCCCNC(=O)C1(C)CCCCCN1Cc1cc2ccccc2o1 (configuration not stated)	-7	0	.	.	-25	2
COc1ccccc1Oc1coc2cc(OCC(N)=O)ccc2c1=O	-5	-1	0	6	.	8
NC(=O)c1ccc(NC(=O)COC(=O)CCC2CCCC2)cc1	-3	-2	.	.	-2	12
Nc1nonc1-n1nnc(C(=O)N/N=C/c2cc(Cl)ccc2O)c1CN1CCCCCC1	-3	4	0	101*	.	1
O=C(Oc1c(Cl)cc(Cl)c2cccnc12)N1CCOCC1	-5	0	0	92*	.	2
CCOC(=O)c1c(-c2ccc(F)cc2)csc1NC(=O)c1c(-c2ccccc2)noc1C	-7	1	0	16	.	24
CC(C)(C)c1ccc(OCCC(=O)Nc2ccc(N3CCOCC3)cc2N2CCOCC2)cc1	-2	8.6*	0	-6	33	9
COc1ccc(CNC(=O)/C=C/c2cc3c(cc2Br)OCO3)cc1	-1	8.5*	0	-7	-60	-5
CC[C@]12C(=O)N(C)C[C@H]([C@@H]3C(=O)N(C)C(=O)[C@@H]31)N2C(=O)c1ccccc1	-6	1	.	.	-31	-8
CN1CCN(CCCNC(=O)c2ccc(/C=C3\Sc4ccccc4N(Cc4ccc(F)cc4)C3=O)cc2)CC1	-5	3	.	71	-3	-5
CCCn1c(SCC(=O)c2ccc3c(c2)NC(=O)CO3)nc2ccccc21	-4	2	0	5	2	4
Brc1ccc(CSc2nnc(-c3cnccn3)n2Cc2ccco2)cc1	-10	0	0	99*	.	-16
COc1cc2c(O)c3c(c(-c4ccc5c(c4)OCO5)c2cc1OC)C(=O)OC3	-1	-2	0	82*	.	-16
CCOC(=O)C1(C)C(=O)CC2c3nc4ccccc4cc3CN2C1=O (configuration not stated)	-1	-4	.	.	0	5
Cc1nnc(SCC(=O)Nc2cccc(S(=O)(=O)N3CCCC3)c2)n1C1CC1	-3	-2	.	.	5	16
O=C(OCCn1c(=S)sc2ccccc21)c1ccccc1	-6	0	.	.	-9	0
C[C@@H]1CN([C@@H](C)CO)C(=O)CCCn2cc(nn2)CO[C@H]1CN(C)S(=O)(=O)c1ccc2c(c1)OCCCO2	-6	0	.	.	-2	-1
CCOc1cc2nc(-c3ccc(OC)c(OC)c3)nc(NCCCN3CCOCC3)c2cc1OC	1	-1	0	2	56*	-5
SMILES	GalR3 antag	MC4R ag barr	Efflux pump inh	Calb FLC	H9c2 TAG inh	MC4R antagonist
Cc1ccc(N(NC(=O)C(O)(c2ccccc2)c2ccccc2)C(=O)CCl)cc1	-4	10*	0	-15	.	27
CC(C)N1CCc2c(sc(NC(=O)c3nc4ccccc4s3)c2C(N)=O)C1	-5	-3	0	119*	9	-4
Cc1c(Cl)cnc(NC(=O)CSc2nncs2)c1Cl	-3	-3	-9	112*	.	-1
C[C@@]12C(=O)Nc3cc(Cl)ccc3C(=O)N1[C@H]1c3cc(Br)ccc3OC[C@@H]1[C@@H]2c1ccccc1	-5	-1	0	.	53*	1
COC(=O)[C@]1(CC(C)C)NC=C(C(=O)c2ccccc2)[C@@H]1c1cccc(C(F)(F)F)c1	-7	.	.	.	.	.
O=C(Oc1c(CN2CCOCC2)cc(Cl)c2cccnc12)c1ccccc1Br	7	-1	0	87*	103	-1
COC(=O)c1[nH]c2ccc(Cl)cc2c1NC(=O)CN1CCc2cc(OC)c(OC)cc2C1	-4	0	0	6	.	-3
CC(=O)NC(c1ccccc1)c1cc([N+](=O)[O-])c2cccnc2c1O (configuration not stated)	1	-3	0	6	5	4
N#Cc1c(N)[nH]c2ccc(Sc3ccccc3)cc12	1	-2	.	.	54*	-16
O=C(O)c1ccc(-c2nc(-c3ccc(Cl)c(Cl)c3)cs2)cc1	.	-2	0	89*	.	31*
Cc1cc2[nH]c(=O)c(=O)[nH]c2cc1S(=O)(=O)N1CCN(c2ccccc2F)CC1	5	-1	0	81*	.	16
COc1cnc(-c2ccccn2)nc1NC(C)C	-3	-3	0	113*	-10	-5
CCCCOCCCNC(=O)C[C@H]1C[C@@]2(C(=O)OC)C(=C[C@H](C(C)(C)C)O[C@@H]2C)N(Cc2ccccc2)C1=O	-4	.	.	.	.	.
O=C1[C@@H]2CSCCS(=O)(=O)N2C(=O)N1C1CCCCC1	-3	.	.	.	.	.
CC(=O)Nc1ccc(NC(=O)c2ccc(-c3ccccc3Cl)o2)cc1	-1	3	.	.	-2	-1
O=C(COc1ccc(/C=N/NC(=O)c2cc3ccccc3o2)cc1Br)Nc1ccccc1	0	53*	0	2	.	6
Cc1ccc2c(c1)C1CN(C)CCC1N2Sc1ccccc1[N+](=O)[O-] (configuration not stated)	-9	1	0	97*	30	-24
COC(=O)Oc1ccc(/C=N/NC(=O)CN(c2ccccc2Br)S(C)(=O)=O)cc1OC	11	-1	0	-24	-4	21
COc1ccc(C(=O)c2no[n+]([O-])c2C(=O)c2ccc(OC)cc2)cc1	3	8	0	8	54*	2
CCOC1=C2[C@@H](CN(S(=O)(=O)c3ccc(C)cc3)[C@H]2c2cccc3ccccc23)[C@H]2C(=O)N(CC)C(=O)[C@H]2C1	-8	.	.	.	.	.
CCCCCCCCCCCCCCCC[N+](C)(C)CC	.	5	1.8*	77*	9	9
O=C(NCCc1c[nH]c2ccccc12)c1[nH]c(C(F)(F)F)nc1-c1ccccc1	-5	.	.	.	.	.
C[C@H](O)[C@@H]1CN2CCc3c([nH]c4ccccc34)[C@@H]2C[C@@H]1N(C)C(=O)Nc1cc(Cl)cc(Cl)c1	-5	2	.	.	3	3
CCNC(=S)NNC(=O)c1cc(-c2ccc(OC)cc2)nc2ccccc12	-2	-2	0	99*	-7	0
